Consider two compounds from ChEMBL document CHEMBL1150201, “Verbascoside isolated from Lantana camara, an inhibitor of protein kinase C” (J Nat Prod, 1991).

In test [1] the target is T1, Protein kinase C (PKC) (Rattus norvegicus) (UniProt P05696+P68403+P09216+P63319+P09215+Q64617+Q9WTQ0+P09217). In words: Displacement of [3H]PDBu from rat brain PKC at 1 mM by scintillation counting. The essentials:
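PKC incubated 1 h at 30° in 250 µl of 50 mM Tris/HCl pH 7.4 with 1 mM CaCl₂, 39.2 nM [³H]-PDBu and 50 µg/ml PKC, plus compound. Nonspecific binding defined with 100-fold excess unlabelled PDBu. Diluted with ice-cold buffer, filtered on glass fiber, washed 3 times, bound radioactivity by scintillation counting.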

The subject of another test is LSTRA. In words: Inhibition of protein tyrosine kinase in mouse LSTRA cells assessed as formation of [32P]phosphotyrosine at 100 uM by gel electrophoresis. It counts as cell-based.
Test [2] deals with L1210. In words: Antiproliferative activity against mouse L1210 cells after 48 hrs by coulter counting analysis. The format is functional, cell-based. The conditions noted are these: L1210, 48 h. The essentials:
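L1210 cells seeded at 10^4 per well in DMEM with 10% fetal calf serum, 4 mM glutamine and penicillin/streptomycin, with compound added from DMSO. Grown 2 days at 37° in 5% CO₂, then counted in a Coulter counter. Cultures were logarithmically growing at plating; n = 6. IC₅₀ taken from linear regression lines.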

In test [3] the target is T1, Protein kinase C (PKC) (Rattus norvegicus). Description: Inhibition of rat brain PKC catalytic domain using histone type 3-S as substrate by noncompetitive Lineweaver-Burke plot analysis. The essentials: (§1)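 Catalytic fragment made by incubating PKC for 10 min at 30° with 1 µg/ml trypsin, giving calcium- and lipid-independent activity. It was then assayed in the mixed-micelle histone phosphorylation assay, varying ATP or histone.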

Test [4] has as its target Protein kinase C (PKC). In words: Displacement of [gamma32P]ATP from rat brain PKC by competitive Lineweaver-Burke plot analysis. The essentials: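 Rat brain PKC (0.5 µg) in the mixed-micelle assay with histone fixed at 200 µg/ml and ATP varied. Inhibitor levels were 0, 5, 10 and 15 µM. Data were analysed as double-reciprocal plots. Apparent Ki came from line intersections by unweighted least-squares fit.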

For test [5], the target named is T1, Protein kinase C (PKC) (Rattus norvegicus). In words: Displacement of [gamma32P]ATP from rat brain PKC catalytic domain by competitive Lineweaver-Burke plot analysis. The essentials: as §1
Test [6] has as its target Protein kinase C (PKC). In words: Inhibition of rat brain PKC using histone type 3-S as substrate by noncompetitive Lineweaver-Burke plot analysis.
Test [7] deals with L1210. Description: Cytotoxicity against mouse L1210 cells at 10 uM by MTT assay. The format is functional, cell-based. The essentials: (§2)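 MTT colorimetric assay after Mosmann, measuring reduction of the tetrazolium to blue formazan by viable cells, read photometrically. Treated cells were compared with the same number of untreated cells.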
(Formazan colour is commonly taken as a measure of viable cells.)

Test [8] deals with Protein kinase C (PKC). In words: (§3) Inhibition of rat brain PKC by mixed micellar assay. The essentials: (§4)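 PKC purified from rat brain, 0.5 µg per tube. Medium was 20 mM Tris/HCl pH 7.5, 10 mM MgCl₂, 200 µg/ml histone IIIS, micelles of 700 µM phosphatidylserine and 180 µM 1,2-dioleine in 0.3% Triton X-100, 0.2 mM CaCl₂, 100 µM ATP with [γ-³²P]-ATP and compound in DMSO. After 3 min at 30°, TCA-precipitated material was filtered and counted. Activity without micelles/CaCl₂ subtracted; 6 replicates.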

Test [9] deals with T1, Protein kinase C (PKC) (Rattus norvegicus). The description is as §3. The essentials: as §4
A short description of test [10]: Inhibition of PKA at 100 uM.
The target in test [11] is Protein kinase C (PKC). In words: Inhibition of rat brain PKC catalytic domain by mixed micellar assay. The essentials: as §1
Test [12] relates to L1210. In words: Cytotoxicity against mouse L1210 cells at 25 uM by MTT assay. It counts as functional, cell-based. The essentials:
as §2

Molecules are shown by their SMILES. Activity calls are given as the source filed them. The rule behind the calls is not given here.

For orientation: inhibition means how much of the control response was suppressed. A word on the IC50: it is the concentration at which inhibition is half-maximal. A high value points to a need for much substance. The term Ki denotes a measure of affinity in units of concentration, obtained from inhibition or displacement. Read a high Ki as lower affinity. Take `C[C@@H]1O[C@@H](O[C@@H]2[C@@H](O)[C@H](OCCc3ccc(O)c(O)c3)O[C@H](CO)[C@H]2OC(=O)/C=C/c2ccc(O)c(O)c2)[C@H](O)[C@H](O)[C@H]1O` [ACETOSIDE]: the results for the inhibition (in [1]; with LSTRA; in test [10]) were 9%, less than 10% and less than 10%, respectively. Moreover, the IC50 in the test with L1210 [2] was found to be 13 µM; at Protein kinase C (PKC) [8], 25 µM; against Protein kinase C (PKC) [11], 21 µM. The outcome in [3] and in test [5] was Active. Besides, the figures for the Ki on Protein kinase C (PKC) [4] and on Protein kinase C (PKC) [6] were 22 µM and 28 µM, respectively. In the test on L1210 [7], the outcome was inactive. In addition, the Activity entry in test [9] was “Dose-dependent effect”.

As for `C[C@H]1CNCCN1S(=O)(=O)c1cccc2cnccc12`, in the test on L1210 [12], the result was inactive. This compound yielded an IC50 with L1210 [2] of 23.5 µM.
